# Screening results from PubChem.
# E-sel inducer: induces E-selectin expression in human endothelial cells. P16581. activation, % at 7.58 µM. HUVEC E-selectin immunofluorescence imaging; normalized: neutral wells 0, TNF-alpha wells 100. actives 0.37% (n = 260,000). AID 686992;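 active means mean E-selectin-positive cell signal at least 10% of the positive control, reached in at least 60% of replicates, without over 20% cell loss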
#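 System: HUVEC, human umbilical vein endothelial cells; quantity: 3,000 cells/well; buffer or medium: EGM-2 medium, gelatin-coated wells; dosing: single-point compound dose; detection: immunofluorescence imaging; evaluation: % PE-positive cells; benchmarks: TNF-alpha, DMSO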
# DENV2 CPE: inhibitors of DENV2 cytopathic effect | DENV2-infected cells, cytopathic effect rescue, plate reader | actives 1.7% (n = 350,000) | AID 651640 | CPE inhibition, % at 9.99 µM; in the data active means CPE inhibition above about 20%, passing the limit was not always enough; tested in BHK-21 cells;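 further: 0% = median of neutral control wells and 100% = median of positive control wells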
# miR-122 sensor: inhibitors of miR-122 in Huh7 cells. Huh7 miR-122 Renilla luciferase sensor, 48 h; neutral wells = 0, positive control = 100. activation (reporter increase), % at 12.5 µM. actives 0.3% (n = 340,000);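 active means mean replicate activation score at least 90 and every replicate individually at or above 90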;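 further: higher luciferase means less miR-122 activity so hits act as miR-122 inhibitors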
# GSIS activator: GLuc luminescence reporter in INS-1E cells, primary screen for activators of glucose-dependent secretion of insulin | INS-1E GLuc reporter insulin secretion, 2-3 h | activation, % at 16.6 µM | actives 0.61% (n = 370,000);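 active means lowest replicate activation of at least 40%, so every replicate reaches that level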;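 further: 0% = median of neutral control wells and 100% = median of IBMX positive control wells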
# CFTR F508del cor: correctors of CFTR F508del function in bronchial epithelial cells. actives 0.36% (n = 350,000). activity (quench increase), % at 7.58 µM. AID 720511. CFBE cells, YFP halide quenching; stimulated with forskolin plus potentiator P3; % fluorescence drop versus neutral controls;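 active means mean added fluorescence quench of at least 8% versus neutral control, with both replicates also reaching 8%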;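 further: cells transiently co-express mutant CFTR-F508del with the halide-sensitive YFP; corrector assay measuring rescue of mutant channel to the surface after 24 h compound exposure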
# ERAP1 HTS inh: inhibitors of human ERAP1 aminopeptidase | Q9NZ08 | recombinant ERAP1, Leu-AMC fluorescence, 60 min | inhibition, % at 10.7 µM | actives 0.15% (n = 340,000) | AID 652197;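 active means mean replicate inhibition of at least 30%, or all replicates individually reaching that 30% level; inactive means mean below 30% and not every replicate reaching it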;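 further: 0% = neutral control wells and 100% = L-leucinethiol positive control wells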
# Target sequence (Q9NZ08 whole entry, looked up): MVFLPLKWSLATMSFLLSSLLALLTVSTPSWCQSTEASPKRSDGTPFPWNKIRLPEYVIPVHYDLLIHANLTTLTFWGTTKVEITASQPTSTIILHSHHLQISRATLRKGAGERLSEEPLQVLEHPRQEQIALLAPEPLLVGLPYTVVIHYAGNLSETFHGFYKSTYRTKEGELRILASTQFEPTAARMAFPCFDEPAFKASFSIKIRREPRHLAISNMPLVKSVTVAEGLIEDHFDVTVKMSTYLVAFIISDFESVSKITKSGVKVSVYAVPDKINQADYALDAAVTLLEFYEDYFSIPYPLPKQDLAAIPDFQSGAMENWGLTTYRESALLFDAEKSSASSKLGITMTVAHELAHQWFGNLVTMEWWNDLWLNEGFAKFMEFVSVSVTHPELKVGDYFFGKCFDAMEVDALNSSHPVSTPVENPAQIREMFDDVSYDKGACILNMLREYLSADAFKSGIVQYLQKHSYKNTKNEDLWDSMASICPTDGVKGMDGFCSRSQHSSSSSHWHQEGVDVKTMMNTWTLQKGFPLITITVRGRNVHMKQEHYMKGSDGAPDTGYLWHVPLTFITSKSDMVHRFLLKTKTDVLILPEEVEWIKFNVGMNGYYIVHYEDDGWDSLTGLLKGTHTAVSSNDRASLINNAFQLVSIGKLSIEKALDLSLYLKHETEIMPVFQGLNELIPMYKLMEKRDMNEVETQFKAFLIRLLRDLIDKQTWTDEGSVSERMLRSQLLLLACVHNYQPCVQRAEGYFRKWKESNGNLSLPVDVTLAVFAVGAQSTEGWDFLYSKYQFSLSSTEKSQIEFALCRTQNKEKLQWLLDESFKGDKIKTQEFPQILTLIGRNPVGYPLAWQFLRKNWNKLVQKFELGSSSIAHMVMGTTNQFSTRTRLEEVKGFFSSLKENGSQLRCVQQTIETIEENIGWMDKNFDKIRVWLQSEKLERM
# * = called active by the depositor; ? = inconclusive; / = no result given; [ ] = another dose, or the depositor's remark. Hits are enriched below; roughly 2.6% of the tested compounds scored in any of these assays.
SMILES,E-sel inducer,DENV2 CPE,miR-122 sensor,GSIS activator,CFTR F508del cor,ERAP1 HTS inh
COc1cc(/C=N/NC(=O)CCOc2ccccc2C)cc(Br)c1O,/,2,/,1,2,-2
C[C@@H]1CN([C@@H](C)CO)C(=O)c2cccc(NS(=O)(=O)c3ccc(Cl)cc3)c2O[C@H]1CN(C)C(=O)Nc1ccc2c(c1)OCO2,98*,-4,-13[16.7 µM],-13,-1,0
O=C(Cc1cccnc1)N[C@H]1CC[C@H](CCn2cc(Cc3ccccc3)nn2)O[C@@H]1CO,0,77*,/,5,3,0
CNCCC=C1c2ccccc2C=Cc2ccccc21,-3,2,-8,/,-2,0
CCOC(=O)C1=CC[C@@H](c2ccc3ccccc3n2)[C@@H]1C(=O)c1ccccc1,/,-2,/,/,0,3
COc1cccc(CNC(=O)c2cc3c(cc2Cl)N2CCCCCC2=NS3(=O)=O)c1,100*,7,-3,9,2,2
CCOC(=O)c1ccc(N2CCOCC2)c(NC(=O)c2c(-c3ccccc3)noc2C)c1,1,-1,43,7,16*,0
OC[C@H]1[C@@H](c2ccc(-c3ccccc3)cc2)[C@H]2CN(CCC(F)(F)F)CCCCN21,0,/,-1[16.7 µM],-16,-1,/
CCOc1cc(S(=O)(=O)NC2CCCCC2)ccc1F,/,/,37,/,/,/
CO[C@H]1CN(C)C(=O)c2cc(NS(=O)(=O)c3ccccc3)ccc2OC[C@@H](C)N(Cc2ccccn2)C[C@H]1C,0,-6,8[16.7 µM],-7,2,0
CCC(=O)N1[C@@H]2Cn3c(ccc(/C=C/c4ccccc4)c3=O)[C@H]1[C@@H](C(=O)N1CCOCC1)[C@@H]2CO,0,3,-8[16.7 µM],-4,0,2
Cc1cccc(C(=O)NC(=S)NNC(=O)COc2c(C)cccc2C)c1,0,/,/,76*,/,/
CN1C(C)(C)c2ccccc2OS1(=O)=O,0,25*,-4,-6,4,-2
Cc1noc(C)c1S(=O)(=O)Nc1ccc2c(c1)C(=O)N([C@@H](C)CO)C[C@@H](C)[C@H](CN(C)Cc1ccc(C(=O)O)cc1)OCCCC[C@H](C)O2,0,24*,3[16.7 µM],14,-2,-6
CN1C(=O)c2cc(NC(=O)c3ccccc3Cl)ccc2OC[C@@H]2O[C@H](CC(=O)NCC(F)(F)F)CC[C@@H]21,0,6,/,3,/,2
COc1cccc(NC(=O)N(C)C[C@@H]2Oc3ncc(C#Cc4ccc(F)cc4)cc3C(=O)N([C@@H](C)CO)C[C@H]2C)c1,0,-9,-5[16.7 µM],-26,1,0
CCCOc1ccc(C(=O)CCCC(=O)c2ccc(OCCC)cc2)cc1,0,1,-2,8,8.3*,6
C[C@@H]1CCCCO[C@@H](CN(C)Cc2ccncc2)[C@H](C)CN([C@@H](C)CO)C(=O)c2cc(NS(=O)(=O)c3ccc(Cl)cc3)ccc2O1,0,60*,-8[16.7 µM],-23,-1,4
O=C(Cc1c[nH]c2ccccc12)N[C@@H](Cc1c[nH]c2ccccc12)C(=O)O,0,-2,/,53*,1,2
COc1ccc(NC(=O)Nc2ccc3c(c2)C(=O)N([C@H](C)CO)C[C@@H](C)[C@@H](CN(C)S(=O)(=O)c2ccc(OC)cc2)O3)cc1,0,3,101*[16.7 µM],-14,1,4
CN(Cc1ccco1)c1ncnc2ccc(-c3ccc4c(ccn4C)c3)cc12,/,?,3,-2,14*,-3
O=C(Nc1nccs1)[C@@H]1[C@@H](CO)[C@@H]2Cn3c(cccc3=O)[C@H]1N2C(=O)C1CC1,0,5,-6[16.7 µM],14,2,-2
O=C(NC[C@@H]1N[C@@H](CO)[C@@H]1c1ccccc1)c1ccccc1F,0,29*,50[16.7 µM],4,2,/
COc1ccc2c3c(n(C)c2c1)[C@@H](CO)N(C(=O)Nc1ccc(F)cc1)CC31CCN(C(=O)Cc2ccncc2)CC1,0,40*,/,0,-4,1
O=C(CSc1ncnc2c1oc1ccccc12)Nc1cccc(C(F)(F)F)c1,0,37*,-2,15,-1,-5
SMILES,E-sel inducer,DENV2 CPE,miR-122 sensor,GSIS activator,CFTR F508del cor,ERAP1 HTS inh
O=C(C1CC1)N1CC2(C1)[C@H](c1ccccc1)[C@H](CO)N2Cc1nccs1,0,-4,/,5,2,2
COc1cc(C(=O)NCC2CCCO2)ccc1OCc1ccc(Cl)cc1 (stereo not drawn),0,18,/,-15,11*,-7
O=C1Nc2ccc3c(c2C1=Cc1cc2c(cc1Br)OCO2)OCO3,2,-5,/,-1,-2,-1
Cc1cc(C(=O)Nc2cccc(O)c2)c(C)o1,/,/,-4,57*,/,/
COc1ccc(-c2ccc(SCC(=O)c3cccs3)nn2)cc1OC,0,-3,/,43*,/,2
CN(C)CC#Cc1ccc([C@H]2[C@H](CO)N3CCCCN(C(=O)Nc4cc(F)ccc4F)C[C@@H]23)cc1,0,32*,1[16.7 µM],11,5,1
Cc1ccc(S(=O)(=O)N[C@@H]2C=C[C@@H](CC(=O)NCCN3CCCCC3)O[C@@H]2CO)cc1,-1,2,3[16.7 µM],-1,1,0
COc1ccc2sc3cccc(NCCN(C)C)c3c(=O)c2c1,0,2,/,2,12*,15
Cc1noc(C)c1NC(=O)Nc1cccc2c1O[C@@H](CN(C)Cc1ccncc1)[C@@H](C)CN([C@@H](C)CO)C2=O,/,-3,0[16.7 µM],-3,-1,0
COc1ccc(NC(=O)N(C)C[C@H]2Oc3c(NC(=O)C4CCCCC4)cccc3C(=O)N([C@@H](C)CO)C[C@H]2C)cc1,0,2,-13[16.7 µM],0,-2,/
CC(C)Cc1ccc(C(C)C(N)=NCCc2ccccc2)cc1 (stereo not drawn),0,33*,6,-27,7,-3
CN(C(=O)[C@H]1O[C@@H](n2cnc(C(N)=O)n2)[C@H](O)[C@@H]1O)c1ccccc1,0,6,/,187*,-1,0
CO[C@H]1CN(C)C(=O)c2cc(NC(=O)c3ccc(Oc4ccccc4)cc3)ccc2OC[C@H](C)NC[C@@H]1C,0,0,/,18,-7,-5
CCNC(=O)c1cc2c(c(-c3cccc(-c4ccccc4F)c3)n1)[C@@H](CCO)N(C(=O)CC1CC1)C2,0,2,/,-24,2,3
Cc1ccc(NC(=O)CSc2nnc(-c3cccnc3)s2)cc1,-2,/,-9,42*,/,/
O=C(NC1CCC1)[C@@H]1[C@@H](CO)[C@@H]2Cn3c(ccc(-c4ccccc4)c3=O)[C@@H]2N1CC1CC1,0,-8,/,6,0,3
CC=Cc1ccc2n(c1=O)C[C@H]1[C@H](CO)[C@@H](C(=O)NCC3CC3)N(C(C)=O)[C@@H]21 (mixture of isomers),0,?,/,10,-1,1
COc1ccc(C(C)NCCC(c2ccc(OC(C)C)cc2)c2ccccc2OC)cc1 (stereo not drawn),0,-1,/,134*,-2,1
Cc1ccc(C(=O)NCCN(C)C)c(C)c1,/,/,-22,/,/,/
